How the values were obtained:
J774.A1 = assay: Drug uptake in mouse J774A1 cells assessed as total peptide concentration at 100 uM after 5 hrs at 37 degC by HPLC analysis; type: ADME, cell-based; conditions: j774.a1, 5 h
In short: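 J774A.1 cells were incubated with unlabeled peptide for 5 or 24 h at 37°C or 4°C, washed in ice-cold PBS and lysed with NP-40 buffer. Lysates were run on reverse-phase HPLC with an acetonitrile/0.1% TFA gradient and A280 fractions. Monomer (~17.5 min) and dimer (~17.75 min) peak areas were compared against a standard curve. Intracellular mM was calculated using 300,000 cells and 1 pl/cell, with concentration expressed as monomer mass.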

[1] = Drug uptake in mouse peritoneal macrophages assessed as total peptide concentration at 150 uM after 24 hrs at 37 degC by HPLC analysis; type: ADME, cell-based; conditions: peritoneal macrophage cell
In short: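 Macrophages were elicited in 8–12-week-old female BALB/c mice with 4% thioglycolate i.p. and harvested by lavage 4 days later. Cells were seeded at 300,000 per well for 24 h, then given unlabeled peptide in DMEM for 24 h at 37°C. Lysates were run on reverse-phase HPLC at A280. Monomer (17.5 min) and dimer (17.75 min) peak areas were compared with a standard curve. Concentration assumed 1 pl per cell; values are means of three determinations.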

Structure (SMILES): N=C(N)NCCC[C@@H](NC(=O)[C@@H](CS)NC(=O)[C@@H](Cc1ccc(O)cc1)NC(=O)[C@@H](Cc1c[nH]c2ccccc12)NC(=O)[C@@H](CCCNC(=N)N)NC(=O)[C@H](N)Cc1c[nH]c2ccccc12)C(=O)O
- Drug uptake (J774.A1): 8 mM
- Drug uptake [1]: 24.8 mM
